In ChEMBL document CHEMBL1158816, “Meroterpenes from the ascidian Aplidium aff. densum” (J Nat Prod, 2005) one finds MIC and IC50 data, which are given here for five compounds.

The MIC is the least concentration at which growth counts as inhibited. A higher MIC goes with weaker potency.

In brackets after ≈: the same amount, converted by molar mass.

The subject of one test is Escherichia coli. Put plainly: Antimicrobial activity against Escherichia coli by broth dilution method. The format is functional. In short, it runs like this: (§1)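 Broth dilution per NCCLS guidelines; compounds in DMSO (at most 5% of total volume) incubated with bacteria (Institut Pasteur strains) in PB medium, 37 °C, 24 h with stirring. Growth read as optical density at 630 nm. Triplicate, averaged. Where growth was absent, medium plated on rich solid medium to tell bacteriostatic from bactericidal.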

The next test concerns Micrococcus luteus. Briefly: Antimicrobial activity against Micrococcus luteus by broth dilution method. In kind it is functional. In short, it runs like this:
as §1
A general note: Dilution methods test growth across graded concentrations, often in twofold steps.

A further test has as its system CCRF-CEM. Put plainly: Cytotoxicity against human wild type CEM cells after 72 hrs. In kind it is functional, cell-based. Put shortly:
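CCRF-CEM (CEM-WT) acute lymphoblastic leukemia cells grown in RPMI 1640 with L-glutamine, 10% FCS, penicillin/streptomycin, 5% CO2, 37 °C. Serial dilutions in medium (10^-4 to 1 mg/mL) added to 2 × 10^5 cells/mL without medium renewal. Cells counted with a particle counter over time. IC50 taken at 72 h; triplicate, averaged.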

For the compound `CC1=CC2C(CC1)C(C)(C)OC21CC(=O)C=CC1=O` (configuration not stated) [CONIDIONE], the minimum inhibitory concentration (MIC) with Escherichia coli and in the test on Micrococcus luteus was over 2000 µM throughout.

`Cc1ccc2c(c1)-c1cc(O)ccc1OC2(C)C` [DIDEHYDROCONICOL]: the MIC is over 2000 µM against Escherichia coli and 510 µM (≈ 123 µg/mL) in the test on Micrococcus luteus.

For `CC1=C[C@@H]2c3cc(O)ccc3OC(C)(C)[C@@H]2CC1` [EPICONICOL], the MIC was over 2000 µM against Escherichia coli and 130 µM (≈ 31.8 µg/mL) in the test with Micrococcus luteus. For the same compound, the IC50 in the test on CCRF-CEM turned out to be 60 µmol.

`CC(C)=CCCC1(C)C=Cc2cc(O)ccc2O1` (configuration not stated) [CORDIACHROMENE A]: the MIC is over 2000 µM with Escherichia coli and 510 µM (≈ 125 µg/mL) with Micrococcus luteus. In addition, the IC50 in the test with CCRF-CEM came out at 30 µM.

Regarding `COC(C)(C)[C@H]1CCC(C)=C[C@H]1c1cc(O)ccc1O` [METHOXYCONIDIOL], the MIC with Escherichia coli and in the test with Micrococcus luteus was over 2000 µM in each case.
